The source made the active and inactive calls. No cut-off for these calls is given here.
What was measured:
Format in all cases: functional, cell-based
HT-29 = test: Cytotoxicity against human HT-29 cells assessed as cell survival after 96 hrs by sulforhodamine B assay; conditions: HT-29, 96 h
In short: (§1)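 Cells in exponential growth were seeded at densities that avoided confluence and, after 24 h, exposed to serial compound dilutions (0-30 μM, DMSO ≤0.5% final) for 96 h. Cells were then fixed with 10% TCA at 4 °C, washed with water, and stained with 0.4% SRB for about 20 min. Excess dye was removed with 1% acetic acid, bound dye was taken up in 10 mM Tris base, and absorbance was read at 570 nm.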

MCF7 = test: Cytotoxicity against human MCF7 cells assessed as cell survival after 96 hrs by sulforhodamine B assay; conditions: MCF7, 96 h; in short: as §1
A549 = test: Cytotoxicity against human A549 cells assessed as cell survival after 96 hrs by sulforhodamine B assay; conditions: A549, 96 h; in short: as §1
[1] = Cytotoxicity against human 518A2 cells assessed as cell survival after 96 hrs by sulforhodamine B assay; conditions: 518A2, 96 h; in short: as §1
A2780 [2] = test: Cytotoxicity against human A2780 cells assessed as cell survival after 96 hrs by sulforhodamine B assay; conditions: A2780, 96 h; in short: as §1
8505C = test: Cytotoxicity against human 8505C cells assessed as cell survival after 96 hrs by sulforhodamine B assay; in short: as §1
A2780 [3] = test: Induction of apoptosis in human A2780 cells at EC90 after 48 hrs by acridine orange/propidium iodide staining-based fluorescence microscopic analysis
In short: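 The supernatant cells were pelleted, washed in PBS, resuspended in PBS, mixed with acridine orange/propidium iodide, and examined under a fluorescence microscope, with green-fluorescent cells scored as undergoing controlled death and orange cells as necrotic.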

SMILES | EC50 (HT-29) [µM] | EC50 (MCF7) [µM] | EC50 (A549) [µM] | EC50 [1] [µM] | EC50 (A2780 [2]) [µM] | EC50 (8505C) [µM] | Activity (A2780 [3])
CC1(C)CC[C@]2(C(=O)NCCN3CCCC3)CC[C@]3(C)C(=CC[C@@H]4[C@@]5(C)CC[C@H](O)[C@@](C)(CO)[C@@H]5CC[C@]43C)[C@@H]2C1 | 1.2 | 3.7 | 1.9 | 2 | 1.1 | 1.8 | Active
CC1(C)CC[C@]2(C(=O)OCc3ccc(F)cc3F)CC[C@]3(C)C(=CC[C@@H]4[C@@]5(C)CC[C@H](O)[C@@](C)(CO)[C@@H]5CC[C@]43C)[C@@H]2C1 | 13 | 11.5 | 11.4 | 9.5 | 12.9 | 8 | 
CC1(C)CC[C@]2(C(=O)OCc3c(F)cccc3F)CC[C@]3(C)C(=CC[C@@H]4[C@@]5(C)CC[C@H](O)[C@@](C)(CO)[C@@H]5CC[C@]43C)[C@@H]2C1 | 12 | 10.2 | 11.7 | 7.5 | 11.6 | 8.7 | 
CC1(C)CC[C@]2(C(=O)OCc3ccccc3[N+](=O)[O-])CC[C@]3(C)C(=CC[C@@H]4[C@@]5(C)CC[C@H](O)[C@@](C)(CO)[C@@H]5CC[C@]43C)[C@@H]2C1 | 12.8 | 10.2 | 10.9 | 10.3 | 12.9 | 8.8 | 
CC1(C)CC[C@]2(C(=O)NCCN3CCCCC3)CC[C@]3(C)C(=CC[C@@H]4[C@@]5(C)CC[C@H](O)[C@@](C)(CO)[C@@H]5CC[C@]43C)[C@@H]2C1 | 1.3 | 6.5 | 2.7 | 3.7 | 1.8 | 3.6 | 
CC1(C)CC[C@]2(C(=O)NCCN3CCOCC3)CC[C@]3(C)C(=CC[C@@H]4[C@@]5(C)CC[C@H](O)[C@@](C)(CO)[C@@H]5CC[C@]43C)[C@@H]2C1 | > 30 | > 30 | > 30 | > 30 | > 30 | > 30 | 
CC1(C)CC[C@]2(C(=O)OCc3ccc(Cl)cc3)CC[C@]3(C)C(=CC[C@@H]4[C@@]5(C)CC[C@H](O)[C@@](C)(CO)[C@@H]5CC[C@]43C)[C@@H]2C1 | 13.5 | 12.7 | 9.8 | 11.4 | 13 | 8.1 | 
CC1(C)CC[C@]2(C(=O)OCCCN3C(=O)c4ccccc4C3=O)CC[C@]3(C)C(=CC[C@@H]4[C@@]5(C)CC[C@H](O)[C@@](C)(CO)[C@@H]5CC[C@]43C)[C@@H]2C1 | 13.4 | 9 | 11.4 | 8.7 | 12.1 | 10.3 | 

— ChEMBL document CHEMBL3632609, “Hederagenin as a triterpene template for the development of new antitumor compounds” (Eur J Med Chem, 2015)
